Data as given in PMC4339026 (Biopolymers, 2014).

Assays:
Assay type in all cases: biochemical
meprin β [1] = target: T1, meprin β (Homo sapiens, UniProt Q16820); assay: Meprin β LOPAC pilot screen; conditions: 18 μM
T1 sequence (Q16820 62-614 limits assumed): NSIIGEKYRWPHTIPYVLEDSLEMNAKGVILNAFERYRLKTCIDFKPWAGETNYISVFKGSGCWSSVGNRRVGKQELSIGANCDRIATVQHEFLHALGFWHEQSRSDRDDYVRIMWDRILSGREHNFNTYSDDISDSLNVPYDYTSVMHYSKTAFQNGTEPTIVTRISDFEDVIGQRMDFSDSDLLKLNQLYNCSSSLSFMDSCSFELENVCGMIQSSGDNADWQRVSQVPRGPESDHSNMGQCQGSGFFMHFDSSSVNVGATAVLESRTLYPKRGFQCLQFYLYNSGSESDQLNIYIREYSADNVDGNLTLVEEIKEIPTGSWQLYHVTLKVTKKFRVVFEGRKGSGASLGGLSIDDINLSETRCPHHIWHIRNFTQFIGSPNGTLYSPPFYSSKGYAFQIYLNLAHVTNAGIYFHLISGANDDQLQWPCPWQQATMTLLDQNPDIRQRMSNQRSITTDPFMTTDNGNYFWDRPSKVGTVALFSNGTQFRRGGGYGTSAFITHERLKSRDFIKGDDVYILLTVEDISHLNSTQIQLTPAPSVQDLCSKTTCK

MMP-2 = target: T2, MMP-2 (Homo sapiens, UniProt P08253); assay: Selectivity testing against zinc metalloproteases: MMP-2; conditions: read-out: IC50 MMP-2; n = 3 Mean ± SD
T2 sequence (P08253 110-660): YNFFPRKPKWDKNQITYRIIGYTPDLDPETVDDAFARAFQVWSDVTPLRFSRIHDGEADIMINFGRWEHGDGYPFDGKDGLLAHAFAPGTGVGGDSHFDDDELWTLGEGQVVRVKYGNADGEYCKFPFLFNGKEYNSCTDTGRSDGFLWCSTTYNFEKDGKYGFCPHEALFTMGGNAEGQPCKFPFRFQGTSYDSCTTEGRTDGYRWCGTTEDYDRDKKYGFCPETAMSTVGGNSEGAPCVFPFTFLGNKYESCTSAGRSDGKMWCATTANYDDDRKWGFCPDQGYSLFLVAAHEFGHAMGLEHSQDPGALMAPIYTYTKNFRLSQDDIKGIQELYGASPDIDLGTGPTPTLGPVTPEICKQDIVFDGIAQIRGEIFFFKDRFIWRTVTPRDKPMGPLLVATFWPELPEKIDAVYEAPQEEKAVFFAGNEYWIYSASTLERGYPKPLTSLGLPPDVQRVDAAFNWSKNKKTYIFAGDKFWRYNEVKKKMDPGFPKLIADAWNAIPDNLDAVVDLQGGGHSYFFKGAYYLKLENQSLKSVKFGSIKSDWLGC

meprin α = target: T3, meprin α (Homo sapiens, UniProt Q16819); assay: Meprin α HTS FRET assay, dose response; conditions: read-out: IC50 Meprin α; selectivity testing; n = 3 Mean ± SD
T3 sequence (Q16819 66-653 limits assumed): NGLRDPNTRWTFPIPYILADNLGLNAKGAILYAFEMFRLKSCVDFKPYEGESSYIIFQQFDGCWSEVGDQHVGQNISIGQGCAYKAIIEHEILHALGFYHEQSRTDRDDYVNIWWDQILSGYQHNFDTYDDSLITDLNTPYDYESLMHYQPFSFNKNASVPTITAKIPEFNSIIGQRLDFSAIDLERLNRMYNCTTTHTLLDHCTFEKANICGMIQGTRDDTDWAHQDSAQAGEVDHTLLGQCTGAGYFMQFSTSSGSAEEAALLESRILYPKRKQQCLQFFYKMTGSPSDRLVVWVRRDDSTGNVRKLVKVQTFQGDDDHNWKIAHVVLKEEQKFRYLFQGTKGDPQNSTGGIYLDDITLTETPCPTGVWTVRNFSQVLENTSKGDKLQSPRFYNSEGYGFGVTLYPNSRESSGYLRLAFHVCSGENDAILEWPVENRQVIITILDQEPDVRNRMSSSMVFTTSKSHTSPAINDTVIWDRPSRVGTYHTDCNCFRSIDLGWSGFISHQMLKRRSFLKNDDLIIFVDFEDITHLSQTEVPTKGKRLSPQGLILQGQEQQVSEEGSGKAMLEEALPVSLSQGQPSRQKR
Outline: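 Recombinant human Strep-tagged meprin α was expressed in baculovirus-infected BTI-TN-5B1-4 cells, trypsin-activated, then freed of trypsin. It was used as a 2x solution at 2.6 nM in 50 mM Hepes, 0.01% Brij-35, pH 7.5. Test compound was pre-incubated 30 min at RT, then 2x (MCA)-YVADAPK-(K-ε-DNP) at 20 μM was added for 1 h at RT. Read at ex 324/em 393 nm. 3-fold dilutions in quadruplicate; 4-parameter fit; 0.1% or 1.0% DMSO.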

MMP-13 = MMP-13 (Homo sapiens, UniProt P45452); assay: Selectivity testing against zinc metalloproteases: MMP-13; conditions: read-out: IC50 MMP-13; n = 3 Mean ± SD
meprin β [2] = target: T1, meprin β; assay: Meprin β HTS FRET assay, dose response; conditions: dose response experiment, data not shown
Outline: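 Trypsin-activated meprin β (trypsin removed on immobilized ovomucoid) in 50 mM Hepes, 0.01% Brij-35, pH 7.5, added as 2x (0.15 nM) solution. Pin-transferred inhibitor was preincubated 30 min at RT. 2x (20 μM) (MCA)-EDEDED-(K-ε-DNP) was then added, run 1 h at RT, and read at ex 324/em 393 nm. A 3-fold dilution series was run in quadruplicate, and % inhibition was fitted with a 4-parameter equation. DMSO final was 0.1% or 1.0%.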

ADAM10 = target: T4, ADAM10 (Homo sapiens, UniProt O14672); assay: Selectivity testing against zinc metalloproteases: ADAM10; conditions: read-out: IC50 ADAM10; n = 3 Mean ± SD
T4 sequence (O14672 214-748): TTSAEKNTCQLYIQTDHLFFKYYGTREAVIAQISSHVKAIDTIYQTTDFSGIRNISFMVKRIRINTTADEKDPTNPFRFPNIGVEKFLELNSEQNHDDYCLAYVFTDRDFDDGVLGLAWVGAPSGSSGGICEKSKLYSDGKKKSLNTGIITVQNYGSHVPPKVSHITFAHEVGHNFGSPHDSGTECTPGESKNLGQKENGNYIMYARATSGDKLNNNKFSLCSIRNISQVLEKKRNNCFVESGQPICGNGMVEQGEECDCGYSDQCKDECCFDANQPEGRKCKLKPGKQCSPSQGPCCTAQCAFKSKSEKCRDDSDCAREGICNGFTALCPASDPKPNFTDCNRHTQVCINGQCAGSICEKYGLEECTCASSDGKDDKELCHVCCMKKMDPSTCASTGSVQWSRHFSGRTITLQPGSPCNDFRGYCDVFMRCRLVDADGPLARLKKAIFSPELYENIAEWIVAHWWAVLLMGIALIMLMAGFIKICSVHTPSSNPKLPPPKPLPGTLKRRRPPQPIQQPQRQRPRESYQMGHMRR

ADAM17 = ADAM17 (Homo sapiens, UniProt P78536); assay: Selectivity testing against zinc metalloproteases: ADAM17; conditions: read-out: IC50 ADAM17; n = 3 Mean ± SD
MMP-9 = MMP-9 (Homo sapiens, UniProt P14780); assay: Selectivity testing against zinc metalloproteases: MMP-9; conditions: read-out: IC50 MMP-9; n = 3 Mean ± SD
MMP-1 = target: T5, MMP-1 (Homo sapiens, UniProt P03956); assay: Selectivity testing against zinc metalloproteases: MMP-1; conditions: read-out: IC50 MMP-1; n = 3 Mean ± SD
T5 sequence (P03956 100-469): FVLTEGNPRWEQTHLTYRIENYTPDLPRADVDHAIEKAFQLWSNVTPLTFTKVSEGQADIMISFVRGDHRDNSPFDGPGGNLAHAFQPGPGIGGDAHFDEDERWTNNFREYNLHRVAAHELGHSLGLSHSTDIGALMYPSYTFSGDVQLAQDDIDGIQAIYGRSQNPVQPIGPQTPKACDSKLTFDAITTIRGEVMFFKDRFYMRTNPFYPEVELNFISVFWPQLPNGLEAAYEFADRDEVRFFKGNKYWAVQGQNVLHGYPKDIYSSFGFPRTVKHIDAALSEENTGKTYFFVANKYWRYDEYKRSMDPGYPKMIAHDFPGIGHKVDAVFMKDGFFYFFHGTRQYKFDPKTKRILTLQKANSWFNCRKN

ADAM17, sequence (P78536 215-824, species assumed): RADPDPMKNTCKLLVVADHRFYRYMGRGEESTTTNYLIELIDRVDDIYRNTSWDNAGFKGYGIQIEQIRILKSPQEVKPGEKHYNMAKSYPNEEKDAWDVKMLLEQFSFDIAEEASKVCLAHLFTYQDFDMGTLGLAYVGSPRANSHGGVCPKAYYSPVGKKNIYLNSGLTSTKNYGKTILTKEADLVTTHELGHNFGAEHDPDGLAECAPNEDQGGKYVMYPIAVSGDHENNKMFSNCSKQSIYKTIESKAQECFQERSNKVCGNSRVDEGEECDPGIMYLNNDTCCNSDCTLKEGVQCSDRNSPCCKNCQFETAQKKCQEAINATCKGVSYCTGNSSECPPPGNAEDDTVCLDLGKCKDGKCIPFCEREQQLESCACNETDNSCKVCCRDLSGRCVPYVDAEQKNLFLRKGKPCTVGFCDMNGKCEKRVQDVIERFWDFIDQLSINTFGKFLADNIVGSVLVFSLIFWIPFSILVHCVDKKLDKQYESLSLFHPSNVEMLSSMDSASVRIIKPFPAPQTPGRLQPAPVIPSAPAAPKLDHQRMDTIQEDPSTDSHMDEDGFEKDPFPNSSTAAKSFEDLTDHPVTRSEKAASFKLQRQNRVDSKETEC
MMP-9, sequence (P14780 94-707, species assumed): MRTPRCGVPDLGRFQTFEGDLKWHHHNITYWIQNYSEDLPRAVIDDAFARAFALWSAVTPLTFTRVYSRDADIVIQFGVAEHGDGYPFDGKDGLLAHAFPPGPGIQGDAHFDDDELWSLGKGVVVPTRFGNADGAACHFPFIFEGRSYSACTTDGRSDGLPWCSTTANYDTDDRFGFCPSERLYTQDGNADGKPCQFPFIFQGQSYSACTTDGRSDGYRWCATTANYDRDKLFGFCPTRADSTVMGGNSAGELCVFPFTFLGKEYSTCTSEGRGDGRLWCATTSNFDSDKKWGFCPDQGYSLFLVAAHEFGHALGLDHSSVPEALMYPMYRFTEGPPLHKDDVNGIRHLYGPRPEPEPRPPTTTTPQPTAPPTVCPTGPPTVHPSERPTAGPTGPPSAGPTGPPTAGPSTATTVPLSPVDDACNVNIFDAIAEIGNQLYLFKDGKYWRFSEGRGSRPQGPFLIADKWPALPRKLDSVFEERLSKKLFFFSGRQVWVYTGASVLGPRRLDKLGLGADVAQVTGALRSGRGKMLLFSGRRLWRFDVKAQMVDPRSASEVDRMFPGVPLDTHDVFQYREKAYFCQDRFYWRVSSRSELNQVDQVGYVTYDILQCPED

With `N.N.[Cl][Pt][Cl]` [Cisplatin, cisplatin] the “% inhibition meprin β in pilot screen” value (meprin β [1]) was “negative inhibition values”, the “meprin β LOPAC pilot screen outcome” value (meprin β [1]; hit cutoff 25% inhibition) was “selective hits” and the IC50 (MMP-2) was 5.1 ± 0.6 µM. The IC50 (meprin α) was over 100 µM, the IC50 (MMP-13) was over 100 µM and the “meprin β dose response behaviour” value (meprin β [2]) was “dose dependent negative inhibition”. For the same compound, the IC50 (ADAM10) was 4.2 ± 0.2 µM, the IC50 (ADAM17) was 5.1 ± 0.4 µM and the IC50 (MMP-9) was 13.9 ± 2.1 µM. For the same compound, the IC50 (MMP-1) was 5.1 ± 0.5 µM.
